Rows were chosen to be rich in hits. Some 3.1% of all compounds tested hit in one or more screens of this group.
INS-1E GSIS act: GLuc luminescence reporter in INS-1E cells, primary screen for activators of glucose-dependent secretion of insulin; activation, % at 16.6 µM; INS-1E GLuc reporter insulin secretion, 2-3 h; hit rate 0.61% among 370,000; AID 743287;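 active = lowest replicate activation of at least 40%, so every replicate reaches that level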
Ecoli rRNA inh: selective bacterial rRNA inhibition in E. coli; E. coli WT GFP vs humanized-ribosome RFP mutants, fluorescence, 24 h; stronger effect = lower value; DMSO median 0, no signal -100; GFP signal change (wild-type ribosome), % (no concentration beside the values); hit rate 1.6% among 350,000; AID 720706;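 active = significant combined selectivity score with lowered wild-type GFP, culture density cut under 30%, mutant RFP and density less affected; inactive = any of these conditions unmet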
miR122 inh: blocks miR-122 activity in Huh7 sensor cells; AID 602342; activation (reporter increase), % at 12.5 µM; Huh7 miR-122 Renilla luciferase sensor, 48 h; neutral wells = 0, positive control = 100; hit rate 0.3% among 340,000;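 active = mean replicate activation score at least 90 and every replicate individually at or above 90; inconclusive = only one of the two criteria met; inactive = neither criterion met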;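 note: higher luciferase means less miR-122 activity so hits act as miR-122 inhibitors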
F508del corr: correctors of CFTR F508del function in bronchial epithelial cells. CFBE cells, YFP halide quenching; stimulated with forskolin plus potentiator P3; % fluorescence drop versus neutral controls. activity (quench increase), % at 7.58 µM. hit rate 0.36% among 350,000;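 active = mean added fluorescence quench of at least 8% versus neutral control, with both replicates also reaching 8%; inconclusive = only one of the mean or replicate conditions met; inactive = mean below 8% and not both replicates reaching 8%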;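 note: cells transiently co-express mutant CFTR-F508del with the halide-sensitive YFP; corrector assay measuring rescue of mutant channel to the surface after 24 h compound exposure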
Env fusion inh: inhibitors of HIV Env-mediated cell fusion. HeLa-JRFL Env/CEM21 cell fusion, luciferase. inhibition, % at 12.3 µM. hit rate 1.1% among 360,000. AID 651610;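 active = mean replicate inhibition score of at least 50 and every replicate individually at or above 50; inconclusive = only one of the two criteria met; inactive = mean below 50 and not all replicates reaching 50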
Cneo AK release: Cryptococcus neoformans lysis via adenylate kinase release. lysis activity, % at 15 µM. hit rate 0.2% among 360,000. C. neoformans lysis, adenylate kinase release luminescence, 4 h; normalised: neutral wells 0, clomiphene wells 100;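 active = mean lysis activity across replicates of at least 80%, whatever share of replicates individually reach that level; inactive = mean lysis activity below 80%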
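Signal: Adenylate kinase release luminescence | Assay system: Log-phase Cryptococcus neoformans yeast cells | Input: Cells at 5 × 10^6 per mL | Buffer or medium: Fresh YPD growth medium | Compound: Single dose | Schedule: Static 4 h at 37 °C with compound, 1 h detection | Controls: Clomiphene | Read-out: Luminescence rise reflecting yeast cell lysis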
AID977621: growth inhibition of wild-type GFP E. coli, dose response, H69 mutant RFP, cherry-pick; shares compounds with Ecoli rRNA inh; E. coli wild-type GFP strain growth, fluorescence, 24 h; activity change, negative = inhibition at 50 µM; 1,900 tested, under 10 active;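 active = Wild-type ribosome reporter drop at least double the humanized mutant ribosome reporter drop, growth loss under a set limit; inconclusive = no clear call, values can overlap the other calls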;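 note: wild-type GFP and H69 mutant RFP strains grown together 50/50 in each well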
AID977628: E. coli growth inhibition, wild-type GFP versus h24 humanized RFP strain, dose response, h24 mutant RFP vs wild-type GFP, cherry-pick; shares compounds with Ecoli rRNA inh; E. coli WT GFP strain growth, fluorescence, 24 h; activity change, negative = inhibition at 50 µM; 1,900 tested, under 10 active; AID 977628;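 active = compound lowering the normal-ribosome reporter at least twice as much as the humanized-ribosome reporter, growth loss under a set limit; inconclusive = no clear call, values can overlap the other calls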;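 note: wild-type GFP and h24 humanized RFP strains co-cultured 1 to 1 per well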
Numbers stand for hits; - = inactive; ? = inconclusive; . = not tested or not shown.

SMILES	INS-1E GSIS act	Ecoli rRNA inh	miR122 inh	F508del corr	Env fusion inh	Cneo AK release	AID977621	AID977628
CN1C(=O)c2cc(NS(C)(=O)=O)ccc2OC[C@@H]2O[C@H](CC(=O)NC3CCCCC3)CC[C@H]21	-	-	.	.	-	-	.	.
CS(=O)(=O)Nc1ccc2c(c1)[C@@H]1C[C@@H](CC(=O)NC3CCCCC3)O[C@H](CO)[C@@H]1O2	-	-	-	-	-	-	.	.
COc1ccc(CSc2nc3ccccc3c(=O)n2CCCN2CCOCC2)cc1F	-	-28	-	-	-	-	-	-
COCc1c(C#N)c(NCCc2ccc(F)cc2)nc(C)c1[N+](=O)[O-]	-	-17	.	.	-	.	-	-
CCOc1ccc2oc(-c3ccccc3)c(C(=O)N(C)C)c2c1	-	-26	-	-	.	-	-	-
COC(CNS(=O)(=O)c1cc2c3c(c1)CCN3C(=O)CC2)OC	-	-	-	-	-	-	.	.
O=C(COC(=O)CNC(=O)c1ccc(F)cc1)Nc1cccc(S(=O)(=O)N2CCCC2)c1	-	-18.2	.	-	-	.	-	-
CCOc1nc(C)ccc1-c1noc(-c2ccccn2)n1	.	.	-	.	.	-	.	.
COc1ccc(NC(=O)N(C)C[C@@H]2OCCCC[C@H](C)Oc3ccc(NC(=O)Nc4ccccc4)cc3C(=O)N([C@H](C)CO)C[C@@H]2C)cc1	-	-	-	-	-	-	.	.
CCOC(=O)c1c(NC(=O)CN2CCC(C)CC2)sc(C)c1C	-	-21	-	-	-	-	-	-
CSc1nc2ccc(NC(=O)c3c(-c4ccccc4)noc3C)cc2s1	-	-21	.	-	-	.	-	.
Cc1cccc(C)c1NC(=O)CNC(=O)C(C)N1CCN(c2cccc(Cl)c2)CC1 (centres undefined)	-	-22	.	-	-	-	.	-
C[C@@H]1CCCCO[C@@H](CN(C)C(=O)CCCN(C)C)[C@H](C)CN([C@@H](C)CO)C(=O)c2cc(NC(=O)Nc3cccc4ccccc34)ccc2O1	-	-	-	-	-	-	.	?
CC(C)(C)C1CCC2(CC1)SCC(=O)N2c1ccccc1 (centres undefined)	-	-	-	-	.	-	.	.
Cc1nc2c(OCc3ccc(F)cc3)cccn2c1N(C)C(=O)CCC1CCCC1	-	-	-	-	-	-	.	.
FC(F)(F)c1ccc(Cl)c(-n2c(Cc3cccs3)n[nH]c2=S)c1	41	-33	-	-	-	-	-	.
N#CC1CN(Cc2ccccc2)CN(Cc2ccccc2)C1	-	-27	.	-	-	.	.	?
C[C@@H]1CCCCO[C@@H](CN(C)C(=O)CCCN(C)C)[C@H](C)CN([C@H](C)CO)C(=O)c2cc(NC(=O)Nc3cccc4ccccc34)ccc2O1	-	-	-	-	-	-	-	?
COc1ccc(-c2cc(C(=O)N(C)CCc3ccc(OC)c(OC)c3)c3ccccc3n2)cc1	-	-25	.	-	-	-	?	.
C[C@@H]1CCCCO[C@@H](CN(C)S(C)(=O)=O)[C@@H](C)CN([C@@H](C)CO)C(=O)c2cc(NS(C)(=O)=O)ccc2O1	-	-	-	-	-	-	.	.
Cc1ccc(S(=O)(=O)Nc2ccccc2CNc2cccc(C)n2)cc1	-	-16	-	.	-	-	-	?
NC(=O)c1nsc(C(=O)N(c2ccc(F)cc2)C(C(=O)NCC2CCCO2)c2c[nH]c3ccccc23)c1N (centres undefined)	-	-	-	-	-	-	.	.
C/C=C/c1ccc([C@H]2[C@@H](CO)N(C(=O)CN(C)C)C23CN(C(=O)C2CCCCC2)C3)cc1	-	-	.	-	.	.	.	.
COc1cccc(C(=O)Nc2ccc3c(c2)OC[C@H](C)N(C(C)=O)C[C@H](C)[C@@H](OC)CN(C)C3=O)c1	-	-	-	-	-	-	.	.
CCC(=O)N1CCN(c2cc(NCC3CCCO3)c(F)cc2[N+](=O)[O-])CC1 (centres undefined)	-	-	.	-	-	.	.	.
SMILES	INS-1E GSIS act	Ecoli rRNA inh	miR122 inh	F508del corr	Env fusion inh	Cneo AK release	AID977621	AID977628
CCCc1nc2cc(C)c(Br)c(C)n2c1CC1CCCCC1	-	-20	.	-	-	.	.	-
CCCCNC(=O)C[C@@H]1C[C@@]2(C(=O)OC)CCCCC=C2N(Cc2ccccc2)C1=O	-	-22	.	-	-	.	-	.
CCCNC(=O)N1[C@@H](CO)[C@@H](c2ccc(C3=CCCC3)cc2)[C@@H]1CNC(C)=O	-	-	-	-	.	-	.	.
COc1ccc(S(=O)(=O)N2CCCCN3[C@H](CO)[C@@H](c4ccc(C#CC5CC5)cc4)[C@H]3C2)cc1	-	-	-	-	.	-	.	.
Cc1cc(NC(=O)CN2CCN(c3cccc(Cl)c3)CC2)no1	-	-15	.	-	-	.	.	?
NS(=O)(=O)c1ccc(Nc2c([N+](=O)[O-])cncc2[N+](=O)[O-])cc1	-	-37	-	-	-	-	.	?
CCC(=O)N1[C@@H]2c3ccc(/C=C/c4ccccc4)c(=O)n3C[C@H]1[C@H](CO)[C@H]2C(=O)N1CCOCC1	-	-	-	-	.	-	.	.
CO[C@@H](CN(C)Cc1cc(F)ccc1F)[C@@H](C)CN(C(=O)Nc1ccc(F)cc1)[C@@H](C)CO	-	-	.	-	.	-	.	.
O=C(Cc1ccncc1)N1CC(=O)N2[C@H](C1)[C@H](c1ccc(C3=CCCC3)cc1)[C@@H]2CO	-	-	.	-	.	.	.	.
CC(=O)Nc1ccc2nc3ccccc3nc2c1	.	-26	-	-	-	.	-	.
O=C(Nc1cc(F)ccc1F)N1CC(=O)N2[C@H](C1)[C@H](c1ccc(C#CC3CCCCC3)cc1)[C@@H]2CO	-	-	.	-	.	.	.	.
COCCN(C(=O)c1ccccc1F)c1nnc(-c2ccc(OC)cc2)s1	-	-24	.	-	-	-	-	?
CCNC(=O)C[C@H]1CC[C@@H]2[C@H](COC[C@@H](O)CN2C(=O)Nc2ccc3c(c2)OCO3)O1	-	-	-	-	.	-	.	.
O=C(c1ccc2c(c1)CCN2S(=O)(=O)c1ccccc1)N1CCN(c2ccccc2)CC1	-	-26	-	-	-	-	.	?
CCCCN(Cc1ccccc1)S(=O)(=O)c1c(N)n(C)c(=O)n(C)c1=O	.	.	-	-	-	-	.	.
Cc1ccc(NC(=O)CN(C)S(=O)(=O)c2cccc3cccnc23)cc1F	-	-28	.	-	-	-	-	.
O=C(Cc1c(F)cccc1Cl)N(Cc1ccccc1)c1ccccn1	-	-21	.	-	-	.	-	-
CC(=O)Nc1ccc(S(=O)(=O)Nc2cccc(-c3nc4cc(C)ccc4o3)c2)cc1	-	-18	-	11	-	-	-	.
Cc1ccc(N=C2NC(=O)/C(=C/c3cccn3C)S2)c(C)c1	-	-	.	-	-	.	.	.
COc1cc(C#N)ccc1OCC(=O)Nc1cccc(S(=O)(=O)N2CCCC2)c1	-	-25.9	-	-	-	.	.	-
O=C(Nc1cccc(Cl)c1)N1CCN(C2c3ccccc3-c3ccccc32)CC1	-	-	.	-	-	.	.	.

Screens (PubChem)
